The term IC50 denotes the concentration that gives 50% inhibition. Low readings indicate higher potency, high ones lower potency.

For 18 molecules, IC50 results are on record in ChEMBL document CHEMBL1134561, “6-Substituted-4-(3-bromophenylamino)quinazolines as putative irreversible inhibitors of the epidermal growth factor receptor (EGFR) and human epidermal growth factor receptor (HER-2) tyrosine kinases with enhanced antitumor activity” (J Med Chem, 2001).

Assay [1] has as its target Receptor tyrosine-protein kinase erbB-2 (Homo sapiens, UniProt P04626). Put plainly: Inhibition of human epidermal growth factor receptor (HER-2) using enzyme assay. The essentials: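 His6-tagged HER-2 cytoplasmic domain was expressed in Sf-9 cells and purified on Ni-NTA (about 80% pure). Enzyme (12.5 ng/well) was preincubated with compound 10 min at room temperature in HEPES pH 7.4. Autophosphorylation ran 1 h with MnCl2/Na3VO4/DTT buffer plus 0.1 mM ATP–50 mM MgCl2 (as added). Europium anti-phosphotyrosine time-resolved fluorescence was read at 340/615 nm. IC50 came from eight concentrations, mean of duplicates.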

Assay [2] concerns SK-BR-3. Briefly: Inhibition of cell growth of SKBr3 cell lines using cell-based assay. The assay is classed as functional. The note with it: Homo sapiens. In short, it runs like this:
(§1)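 Cells kept in RPMI-1640 with 5% fetal bovine serum and plated at 5.0 × 10^4/mL. Next day they were dosed at 0.5, 5, 50, 500 and 5000 ng/mL and cultured 2 days. Survival was read by sulforhodamine B. IC50 is the concentration inhibiting growth by 50%, taken from the five-point dose-response curve.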

The subject of assay [3] is A-431. Briefly: Inhibition of cell growth of human epidermoid carcinoma xenograft (A431) model using cell based assay. It counts as functional. A general note: A xenograft is tissue or cells of one species grown in another, often human tumour cells in immunodeficient mice.
For assay [4], the system named is SW-620. Put plainly: Inhibition of cell growth of SW620 cell lines using cell-based assay. The assay is classed as functional. The note with it: Homo sapiens. In short, it runs like this: as §1
Assay [5] addresses Epidermal growth factor receptor (Homo sapiens, UniProt P00533). Put plainly: Inhibition of epidermal growth factor receptor using enzyme assay.

Each structure is given as a SMILES string.

Sequence of Epidermal growth factor receptor (P00533 whole entry): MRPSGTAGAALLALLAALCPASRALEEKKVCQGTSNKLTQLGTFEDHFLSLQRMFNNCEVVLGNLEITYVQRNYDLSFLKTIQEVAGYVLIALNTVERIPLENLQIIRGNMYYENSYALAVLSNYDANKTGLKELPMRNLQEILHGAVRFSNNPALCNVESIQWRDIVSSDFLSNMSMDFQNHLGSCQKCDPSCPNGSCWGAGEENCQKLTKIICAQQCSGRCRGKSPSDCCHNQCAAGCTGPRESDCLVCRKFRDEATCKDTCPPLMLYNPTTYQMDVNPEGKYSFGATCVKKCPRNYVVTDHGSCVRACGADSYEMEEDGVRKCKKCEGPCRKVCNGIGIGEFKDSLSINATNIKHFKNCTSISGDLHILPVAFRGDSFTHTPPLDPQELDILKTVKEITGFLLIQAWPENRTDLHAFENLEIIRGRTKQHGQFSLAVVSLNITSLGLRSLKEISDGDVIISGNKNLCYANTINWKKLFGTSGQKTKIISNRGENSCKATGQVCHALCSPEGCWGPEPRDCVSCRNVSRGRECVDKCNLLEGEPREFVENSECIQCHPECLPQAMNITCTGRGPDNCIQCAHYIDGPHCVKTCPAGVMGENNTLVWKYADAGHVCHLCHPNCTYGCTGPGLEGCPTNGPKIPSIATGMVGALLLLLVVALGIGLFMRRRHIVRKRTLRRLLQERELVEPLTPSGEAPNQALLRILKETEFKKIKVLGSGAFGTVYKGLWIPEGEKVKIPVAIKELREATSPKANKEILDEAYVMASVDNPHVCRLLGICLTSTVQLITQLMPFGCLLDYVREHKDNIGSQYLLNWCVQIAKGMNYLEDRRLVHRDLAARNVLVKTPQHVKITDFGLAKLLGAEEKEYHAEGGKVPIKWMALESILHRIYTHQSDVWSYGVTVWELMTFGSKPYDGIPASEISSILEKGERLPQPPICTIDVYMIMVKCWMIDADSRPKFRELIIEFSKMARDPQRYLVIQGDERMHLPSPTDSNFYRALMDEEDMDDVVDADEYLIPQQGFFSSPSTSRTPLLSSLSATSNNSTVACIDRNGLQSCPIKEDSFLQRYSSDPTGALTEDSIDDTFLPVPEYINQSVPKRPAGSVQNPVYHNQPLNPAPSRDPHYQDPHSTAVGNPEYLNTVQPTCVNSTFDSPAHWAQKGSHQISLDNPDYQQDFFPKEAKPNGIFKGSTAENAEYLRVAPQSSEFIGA
Sequence of Receptor tyrosine-protein kinase erbB-2 (P04626 whole entry, the tested form may be a part): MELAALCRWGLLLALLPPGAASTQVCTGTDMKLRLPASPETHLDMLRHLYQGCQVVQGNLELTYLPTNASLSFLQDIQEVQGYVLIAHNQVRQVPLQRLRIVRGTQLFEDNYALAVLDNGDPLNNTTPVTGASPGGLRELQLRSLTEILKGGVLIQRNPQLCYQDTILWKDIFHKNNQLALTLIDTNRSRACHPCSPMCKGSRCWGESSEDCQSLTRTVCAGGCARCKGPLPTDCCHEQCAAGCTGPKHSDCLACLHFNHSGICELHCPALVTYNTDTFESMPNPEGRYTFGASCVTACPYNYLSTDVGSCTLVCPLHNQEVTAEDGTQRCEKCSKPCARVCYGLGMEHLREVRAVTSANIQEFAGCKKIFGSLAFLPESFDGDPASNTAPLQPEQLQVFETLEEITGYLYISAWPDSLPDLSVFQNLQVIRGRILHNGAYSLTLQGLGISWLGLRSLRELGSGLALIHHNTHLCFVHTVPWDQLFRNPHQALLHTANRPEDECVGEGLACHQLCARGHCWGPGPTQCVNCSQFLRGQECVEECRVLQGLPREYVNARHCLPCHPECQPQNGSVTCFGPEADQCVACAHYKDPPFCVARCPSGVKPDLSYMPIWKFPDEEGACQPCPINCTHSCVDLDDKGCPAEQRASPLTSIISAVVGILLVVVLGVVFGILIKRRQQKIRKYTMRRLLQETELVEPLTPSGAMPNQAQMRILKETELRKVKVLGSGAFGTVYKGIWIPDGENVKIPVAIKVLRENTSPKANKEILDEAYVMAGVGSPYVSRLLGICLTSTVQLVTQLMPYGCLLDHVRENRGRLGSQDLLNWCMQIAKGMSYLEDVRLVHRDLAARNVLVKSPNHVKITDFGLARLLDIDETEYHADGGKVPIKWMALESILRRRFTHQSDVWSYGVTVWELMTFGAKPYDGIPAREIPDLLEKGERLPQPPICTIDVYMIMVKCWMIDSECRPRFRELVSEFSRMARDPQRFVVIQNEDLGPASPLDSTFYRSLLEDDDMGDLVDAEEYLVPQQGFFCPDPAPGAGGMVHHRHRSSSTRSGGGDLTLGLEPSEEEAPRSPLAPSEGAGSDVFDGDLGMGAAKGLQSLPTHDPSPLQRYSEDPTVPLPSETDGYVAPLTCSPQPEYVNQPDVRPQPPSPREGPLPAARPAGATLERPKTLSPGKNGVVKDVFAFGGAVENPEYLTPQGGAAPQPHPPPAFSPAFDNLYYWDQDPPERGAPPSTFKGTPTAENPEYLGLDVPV

Turning to `CC(C)N(CC#CC(=O)Nc1ccc2ncnc(Nc3cccc(Br)c3)c2c1)C(C)C`, the IC50 worked out at 162 nM in assay [1]; 4 nM in assay [2]; 94 nM in assay [3]; 302 nM in assay [4]; 97 nM in assay [5].

Regarding `C/C=C/C(=O)Nc1ccc2ncnc(Nc3cccc(Br)c3)c2c1`, the IC50 in assay [1] stood at 91300 nM; in assay [2] it was 1100 nM; in assay [4], 13100 nM.

In the case of `O=C(C#CCN1CCSCC1)Nc1ccc2ncnc(Nc3cccc(Br)c3)c2c1`, the IC50 in assay [1] was 124 nM; in assay [2], 2 nM; in assay [3], 83 nM; in assay [4], 581 nM; in assay [5], 95 nM.

For the molecule `O=C(/C=C/CN1CCOCC1)Nc1ccc2ncnc(Nc3cccc(Br)c3)c2c1`, the IC50 worked out at 2780 nM in assay [1]; 13 nM in assay [2]; 1890 nM in assay [3]; 10700 nM in assay [4]; 74 nM in assay [5].

Take `O=C(C#CCN1CCOCC1)Nc1ccc2ncnc(Nc3cccc(Br)c3)c2c1`: the IC50 was found to be 53 nM in assay [1]; 2 nM in assay [2]; 150 nM in assay [3]; 1660 nM in assay [4]; 20 nM in assay [5].

As to `CCN(CC)C/C=C/C(=O)Nc1ccc2ncnc(Nc3cccc(Br)c3)c2c1`, the IC50 was determined as 1160 nM in assay [1]; 2 nM in assay [2]; 194 nM in assay [3]; 2390 nM in assay [4]; 73 nM in assay [5].

Consider `COCC#CC(=O)Nc1ccc2ncnc(Nc3cccc(Br)c3)c2c1`, for which the IC50 in assay [1] was 33 nM; in assay [2] it was 46 nM; in assay [3] it was 268 nM; in assay [4], 1730 nM; in assay [5], 9 nM.

For the molecule `CCN(CC)CC#CC(=O)Nc1ccc2ncnc(Nc3cccc(Br)c3)c2c1`, the IC50 in assay [1] stood at 38 nM; in assay [2] it was 6 nM; in assay [3] it was 111 nM; in assay [4], 610 nM; in assay [5] it was 12 nM.

For the molecule `CN(C/C=C/C(=O)Nc1ccc2ncnc(Nc3cccc(Br)c3)c2c1)CCO`, the IC50 in assay [1] amounted to 414 nM; in assay [2], 3 nM; in assay [3] it was 329 nM; in assay [4] it was 7530 nM; in assay [5], 14 nM.

For `COC[C@@H]1CCCN1C/C=C/C(=O)Nc1ccc2ncnc(Nc3cccc(Br)c3)c2c1`, the IC50 in assay [1] is 1910 nM; in assay [2] it was 2 nM; in assay [3], 222 nM; in assay [4], 2620 nM; in assay [5], 131 nM.

For the molecule `CCCN(CC#CC(=O)Nc1ccc2ncnc(Nc3cccc(Br)c3)c2c1)CCC`, the IC50 in assay [1] was 177 nM; in assay [2] it was 2 nM; in assay [3], 42 nM; in assay [4], 198 nM; in assay [5], 62 nM.

As for `O=C(/C=C/Cn1cccn1)Nc1ccc2ncnc(Nc3cccc(Br)c3)c2c1`, the IC50 in assay [1] amounted to 15600 nM; in assay [2] it was 568 nM; in assay [3], 1370 nM; in assay [4], 11100 nM; in assay [5], 1120 nM.

Turning to `C/C=C\C(=O)Nc1ccc2ncnc(Nc3cccc(Br)c3)c2c1`, the IC50 in assay [1] is 21700 nM; in assay [2], 742 nM; in assay [4], 12500 nM.

For the molecule `O=C(C#CCO)Nc1ccc2ncnc(Nc3cccc(Br)c3)c2c1`, the figures for the IC50 in assay [1] and in assay [2] were 16 nM and 43 nM, respectively.

Regarding `CN(C)C/C=C/C(=O)Nc1ccc2ncnc(Nc3cccc(Br)c3)c2c1`, the IC50 was 301 nM in assay [1], 2 nM in assay [2] and 2340 nM in assay [4].

Regarding `CN(C)CC#CC(=O)Nc1ccc2ncnc(Nc3cccc(Br)c3)c2c1`, the figures for the IC50 in assay [1], in assay [2] and in assay [4] were 14 nM, 11 nM and 530 nM, respectively.

In the case of `C=C(C)C(=O)Nc1ccc2ncnc(Nc3cccc(Br)c3)c2c1`, the IC50 was 15200 nM in assay [1], 2220 nM in assay [2] and 20700 nM in assay [4].

On to `CC#CC(=O)Nc1ccc2ncnc(Nc3cccc(Br)c3)c2c1`, for which the IC50 in assay [1] was 378 nM; in assay [2], 17 nM; in assay [4], 1500 nM.
